As a reminder, the inhibition in vivo is the drop in the measured response relative to a control, in per cent. The term Cmax denotes the highest concentration seen after dosing. What is called solubility is the concentration that dissolves in the medium under given conditions. Read a low solubility as a poorly soluble substance. In general, AUC(0-t) refers to the area under the concentration-time curve up to a stated or last time point. Low values mean low exposure, high ones high exposure. The half-life is the time needed for the level to fall by half in the phase considered. Low values mean rapid decline, high ones slow decline.

The text below walks through data of ChEMBL document CHEMBL4402595, “Discovery of Orally Bioavailable Chromone Derivatives as Potent and Selective BRD4 Inhibitors: Scaffold Hopping, Optimization, and Pharmacological Evaluation” (J Med Chem, 2020).

Calls of active or inactive are those of the source. Some results are limits rather than exact numbers.

The test system of data set [1] is Mus musculus. Put plainly: Antiinflammatory activity in C57BL6/J mouse model of TLR3-induced acute airway inflammation assessed as inhibition of elevated ISG54 gene expression in lung at 10 mg/kg, ip pre-treated 1 day before poly(I:C) stimulation followed by compound re-dosing at 10 mg/kg, ip before another poly(I:C) stimulation and measured after 1 day post last poly(I:C) stimulation. The data set is classed as functional, organism-based. Summed up: (§1)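 Male C57BL/6J mice, 12 weeks old, 5 per group, dosed 10 mg/kg one day before challenge and again immediately before intranasal poly(I:C) (300 μg in 50 μL PBS). Controls were vehicle alone and poly(I:C) alone. Lungs were taken 1 day later. Gene expression in lung tissue was measured by qRT-PCR, normalized to PPIA.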

Data set [2] concerns Mus musculus. Put plainly: Antiinflammatory activity in C57BL6/J mouse model of TLR3-induced acute airway inflammation assessed as inhibition of elevated KC levels in BALF at 10 mg/kg, po pre-treated 1 day before poly(I:C) stimulation followed by compound re-dosing at 10 mg/kg, po before another poly(I:C) stimulation and measured after 1 day post last poly(I:C) stimulation by cytokine Bio-Plex assay. The data set is classed as functional, organism-based. The gist of the method: (§2)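 Male C57BL/6J mice, 12 weeks old, 5 per group, dosed 10 mg/kg the day before and again immediately before intranasal poly(I:C) (300 μg in 50 μL PBS). BALF was collected 1 day later by two 1 mL PBS lavages and centrifuged at 800 × g for 5 min at 4 °C. Supernatant cytokines were measured by multiplex bead immunoassay against recombinant standards in triplicate.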

The test system of data set [3] is Mus musculus. Put plainly: In-vivo inhibition of BRD4 in C57BL6/J mouse model of TLR3-induced acute airway inflammation assessed as reduction in H3K122Ac levels in lung at 10 mg/kg, ip pre-treated 1 day before poly(I:C) stimulation followed by compound re-dosing at 10 mg/kg, ip before another poly(I:C) stimulation and measured after 1 day post last poly(I:C) stimulation by immunofluorescence staining. The data set is classed as functional, organism-based. The gist of the method:
(§3)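 Male C57BL/6J mice, 5 per group, dosed 10 mg/kg before and again at intranasal poly(I:C) challenge (300 μg). Lungs were taken 1 day later, paraffin sections made, and antigen retrieved at pH 9.0. Sections were stained with anti-acetyl-H3K122 and an Alexa 568 secondary with DAPI, imaged by confocal at 63×, and total fluorescence reported as fold change.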

Data set [4] has as its system Mus musculus. Kind of data set: Antiinflammatory activity in C57BL6/J mouse model of TLR3-induced acute airway inflammation assessed as inhibition of elevated neutrophils in BALF at 10 mg/kg, po pre-treated 1 day before poly(I:C) stimulation followed by compound re-dosing at 10 mg/kg, po before another poly(I:C) stimulation and measured after 1 day post last poly(I:C) stimulation. The data set is classed as functional, organism-based. The gist of the method: (§4)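 Male C57BL/6J mice, 12 weeks old, 5 per group, dosed 10 mg/kg one day before and again immediately before intranasal poly(I:C) (300 μg/50 μL PBS). BALF was collected 1 day later. Total viable cells were counted by trypan blue with a hemocytometer. Neutrophils were counted as a differential of 300 cells on Wright-Giemsa stained cytospins.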

Data set [5] relates to Mus musculus. Kind of data set: Antiinflammatory activity in C57BL6/J mouse model of TLR3-induced acute airway inflammation assessed as inhibition of neutrophilic inflammation around small and medium-sized airways at 10 mg/kg, ip pre-treated 1 day before poly(I:C) stimulation followed by compound re-dosing at 10 mg/kg, ip before another poly(I:C) stimulation and measured after 1 day post last poly(I:C) stimulation by …. The data set is classed as functional.

Data set [6] in a line: Oral bioavailability in Sprague-Dawley rat at 20 mg/kg measured after 2 to 26 hrs. Conditions: in vivo. The data set is classed as ADME, organism-based. Summed up: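 Male Sprague-Dawley rats received a single dose either intravenously (10 mg/kg) or orally. Plasma concentration–time curves were followed after each route. Total clearance (CL) came from the i.v. arm, and oral bioavailability (F) was derived by comparing the p.o. and i.v. profiles.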

A short description of data set [7]: Cmax in Sprague-Dawley rat at 10 mg/kg, iv measured after 2 to 26 hrs. The data set is classed as ADME, organism-based. Further details: dose 10 mg/kg, route intravenous. Conditions: in vivo.
Data set [8] relates to Mus musculus. Put plainly: Antiinflammatory activity in C57BL6/J mouse model of TLR3-induced acute airway inflammation assessed as inhibition of elevated MCP1 levels in BALF at 10 mg/kg, po pre-treated 1 day before poly(I:C) stimulation followed by compound re-dosing at 10 mg/kg, po before another poly(I:C) stimulation and measured after 1 day post last poly(I:C) stimulation by cytokine Bio-Plex assay. The data set is classed as functional, organism-based. The gist of the method:
as §2

The nature of data set [9]: Aqueous solubility in water incubated at 25 degC for 24 hrs by HPLC analysis. Conditions: buffer. The data set is classed as physicochemical. The gist of the method: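 Compound suspension was shaken at 25 °C for 24 h, then centrifuged and the supernatant filtered. Supernatant was quantified by C18 reverse-phase HPLC against a one-point calibration of a known concentration.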

Data set [10] has as its system Mus musculus. Put plainly: Antiinflammatory activity in C57BL6/J mouse model of TLR3-induced acute airway inflammation assessed as inhibition of elevated KC gene expression in lung at 10 mg/kg, ip pre-treated 1 day before poly(I:C) stimulation followed by compound re-dosing at 10 mg/kg, ip before another poly(I:C) stimulation and measured after 1 day post last poly(I:C) stimulation. The data set is classed as functional, organism-based. Summed up:
as §1

Data set [11] is described as follows: Cmax in Sprague-Dawley rat at 20 mg/kg, po measured after 2 to 26 hrs. The data set is classed as ADME, organism-based. The arrangement: dose 20 mg/kg, route oral. Conditions: in vivo.
Data set [12] in a line: AUC (0 to t) in Sprague-Dawley rat at 10 mg/kg, iv measured after 2 to 26 hrs. The data set is classed as ADME, organism-based. The following applies: in vivo.
Data set [13] deals with Mus musculus. Kind of data set: Antiinflammatory activity in C57BL6/J mouse model of TLR3-induced acute airway inflammation assessed as inhibition of elevated RANTES levels in BALF at 10 mg/kg, po pre-treated 1 day before poly(I:C) stimulation followed by compound re-dosing at 10 mg/kg, po before another poly(I:C) stimulation and measured after 1 day post last poly(I:C) stimulation by cytokine Bio-Plex assay. The data set is classed as functional, organism-based. Summed up:
as §2

Data set [14] relates to Mus musculus. Kind of data set: Antiinflammatory activity in C57BL6/J mouse model of TLR3-induced acute airway inflammation assessed as inhibition of elevated CIG5 gene expression in lung at 10 mg/kg, po pre-treated 1 day before poly(I:C) stimulation followed by compound re-dosing at 10 mg/kg, po before another poly(I:C) stimulation and measured after 1 day post last poly(I:C) stimulation. The data set is classed as functional, organism-based. The gist of the method:
as §1

Data set [15] is described as follows: Half life in Sprague-Dawley rat at 10 mg/kg, iv measured after 2 to 26 hrs. Conditions: in vivo. The data set is classed as ADME, organism-based.
In data set [16] the test system is Mus musculus. Kind of data set: Antiinflammatory activity in C57BL6/J mouse model of TLR3-induced acute airway inflammation assessed as inhibition of neutrophilic inflammation around small and medium-sized airways at 10 mg/kg, po pre-treated 1 day before poly(I:C) stimulation followed by compound re-dosing at 10 mg/kg, po before another poly(I:C) stimulation and measured after 1 day post last poly(I:C) stimulation by …. The data set is classed as functional.

The test system of data set [17] is Mus musculus. Kind of data set: In-vivo inhibition of BRD4 in C57BL6/J mouse model of TLR3-induced acute airway inflammation assessed as reduction in H3K122Ac levels in lung at 10 mg/kg, po pre-treated 1 day before poly(I:C) stimulation followed by compound re-dosing at 10 mg/kg, po before another poly(I:C) stimulation and measured after 1 day post last poly(I:C) stimulation by immunofluorescence staining. The data set is classed as functional, organism-based. The gist of the method:
as §3

In data set [18] the test system is Mus musculus. Kind of data set: Antiinflammatory activity in C57BL6/J mouse model of TLR3-induced acute airway inflammation assessed as inhibition of elevated total cells in BALF at 10 mg/kg, ip pre-treated 1 day before poly(I:C) stimulation followed by compound re-dosing at 10 mg/kg, ip before another poly(I:C) stimulation and measured after 1 day post last poly(I:C) stimulation. The data set is classed as functional, organism-based. The gist of the method: as §4

Data set [19] concerns Mus musculus. Kind of data set: Antiinflammatory activity in C57BL6/J mouse model of TLR3-induced acute airway inflammation assessed as inhibition of elevated IL-6 levels in BALF at 10 mg/kg, ip pre-treated 1 day before poly(I:C) stimulation followed by compound re-dosing at 10 mg/kg, ip before another poly(I:C) stimulation and measured after 1 day post last poly(I:C) stimulation by cytokine Bio-Plex assay. The data set is classed as functional, organism-based. Summed up: as §2

Turning to `COc1cc(OC)c2c(=O)cc(-c3cc(C)c(OC[C@H](O)CN4CCCCC4)c(C)c3)oc2c1`, the inhibition entry in the data set on Mus musculus [1], in the data set on Mus musculus [2], in the data set on Mus musculus [3], with Mus musculus [4], in the data set with Mus musculus [8] and in the data set on Mus musculus [10] was “Active” in each case. In addition, the inhibition entry in the data set with Mus musculus [13], in the data set on Mus musculus [14], in the data set with Mus musculus [17], with Mus musculus [18] and in the data set with Mus musculus [19] was “Active” in each case. Also, the inhibition in vivo at 10 mg/kg in the data set on Mus musculus [5] and with Mus musculus [16] was 100% in each case. In [6], the F is reported as 38.2%. In addition, the Cmax was found to be 2860 ng/mL in data set [7] and 575 ng/mL in data set [11]. In addition, the solubility in [9] was over 50 mg/mL. The compound also had an AUC(0-t) in [12] of 6760 ng·h/mL. For the same compound, in data set [15], the half-life is 3.5 h.

Consider `COc1cc(OC)c2c(=O)cc(-c3cc(C)c(OC[C@H](O)CN4CCN(C)CC4)c(C)c3)oc2c1`, for which the inhibition result in the data set with Mus musculus [1], in the data set on Mus musculus [2], in the data set with Mus musculus [3], with Mus musculus [4], with Mus musculus [8] and with Mus musculus [10] was “Active” throughout. The inhibition result in the data set on Mus musculus [13], in the data set on Mus musculus [14], in the data set with Mus musculus [17], with Mus musculus [18] and in the data set on Mus musculus [19] was “Active” in each case. In addition, the inhibition in vivo at 10 mg/kg with Mus musculus [5] and with Mus musculus [16] was 100% throughout. Besides, in [6], the F is listed as 35.3%. Besides, the Cmax is 2090 ng/mL in [7] and 606 ng/mL in data set [11]. The compound further gave a solubility in [9] of over 50 mg/mL. For the same compound, the exposure AUC(0-t) in [12] turned out to be 7030 ng·h/mL. Also, the half-life in data set [15] was 4.1 h.
